Data from ChEMBL document CHEMBL4017489, “Design, Synthesis, and Evaluation of New Selective NM23-H2 Binders as c-MYC Transcription Inhibitors via Disruption of the NM23-H2/G-Quadruplex Interaction” (J Med Chem, 2017).
Activity calls are given as the source filed them. The calls are words filed in the database; no cut-off is given here.

Assays:
SiHa [1] = test: Antitumor activity against human SiHa cells xenografted in BALB/C nude mouse assessed as tumor weight at 2.5 mg/kg, ip administered daily after 3 weeks (reference value: 511.6 mg); type: functional
SiHa [2] = test: Antitumor activity against human SiHa cells xenografted in BALB/C nude mouse assessed as tumor growth inhibition at 2.5 mg/kg, ip administered daily after 3 weeks relative to control; type: functional; settings: 504 h, read-out: TGI
[3] = target: T1, Nucleoside diphosphate kinase B (Homo sapiens, UniProt P22392, G113F); test: Binding affinity to NM23-H2 G113F mutant (unknown origin) by SPR analysis
[4] = Binding affinity to biotin-labeled 18-mer duplex DNA hairpin (unknown origin) at 40 uM after 30 mins by SPR analysis
SiHa [5] = test: Cell cycle arrest in human SiHa cells assessed as accumulation at G2/M phase at 2 uM after 9 hrs by propidium iodide staining based flow cytometry (reference value: 39 %); type: functional
Procedure, shortened: (§1)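 SiHa cells (2.0 × 10^5 per well) plated 24 h, then exposed to 2 μM compound or left untreated for 3, 6, 9, 12, 24, 36 or 48 h. Cells washed in PBS, fixed overnight in ice-cold 70% ethanol, treated with 20 μg/mL RNase A for 30 min at 37 °C, stained with PI, and read by flow cytometry at 488 nm. Phase percentages compared with untreated control; at least three experiments.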

SiHa [6] = test: Down regulation of cyclin D1 expression in human SiHa cells at 0.5 to 2 uM after 24 to 48 hrs by Western blot analysis; type: functional, cell-based
Procedure, shortened: (§2)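 SiHa cells (2.0 × 10^5) treated with compound at various concentrations for 24 or 48 h, then lysed at 4 °C. Protein measured by BCA; 30 μg run on 10% SDS-PAGE and transferred to nitrocellulose. Membranes blocked in 5% milk, probed with primary antibodies overnight at 4 °C, then HRP secondary for 2 h, and detected by chemiluminescence. Bands quantified by densitometry; at least three experiments.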

SiHa [7] = test: Anticlonogenic activity against human SiHa cells up to 0.5 uM after 14 days by crystal violet staining based assay; type: functional, cell-based
Procedure, shortened: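 Colony formation: SiHa cells and primary cultured mouse mesangial cells exposed to 0.5, 0.25, 0.125, 0.0625 and 0.03125 μM for 14 days, DMSO as negative control; three repeats.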

[8] = Binding affinity to N-terminal NT-647-NHS labeled NM23-H2 D121A mutant (unknown origin) after 30 mins by MST analysis; design: species or system Homo sapiens
SiHa [9] = test: Cell cycle arrest in human SiHa cells assessed as accumulation at G0/G1 phase at 2 uM after 24 hrs by propidium iodide staining based flow cytometry (reference value: 48 %); type: functional
Procedure, shortened: (§3)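 SiHa cells plated 24 h, treated at 2 μM for 3–48 h; fixed in ice-cold 70% ethanol overnight, RNase A 20 μg/mL 37 °C 30 min, PI-stained, flow cytometry at 488 nm; phase percentages quantified; at least three experiments.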

SiHa [10] = test: Cell cycle arrest in human SiHa cells assessed as accumulation at G0/G1 phase at 2 uM after 6 hrs by propidium iodide staining based flow cytometry (reference value: 48 %); type: functional; procedure, shortened: as §3
[11] = target: T1, Nucleoside diphosphate kinase B; test: Binding affinity to N-terminal NT-647-NHS labeled NM23-H2 G113F mutant (unknown origin) after 30 mins by MST analysis
SiHa [12] = test: Antiproliferative activity against human SiHa cells up to 100 hrs by real-time cellular activity assay; type: functional, cell-based
Procedure, shortened: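 Impedance-based real-time cell analysis at 37 °C, 5% CO2: 100 μL of 20 000 cells/mL added over medium background, settled 20 min, dosed after 24 h; read every 2 min for 2 h, then every 15 min to end; three repeats.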

SiHa [13] = test: Cell cycle arrest in human SiHa cells assessed as accumulation at S phase at 2 uM after 36 hrs by propidium iodide staining based flow cytometry (reference value: 13 %); type: functional; procedure, shortened: as §1
SiHa [14] = test: Cell cycle arrest in human SiHa cells assessed as accumulation at G0/G1 phase at 2 uM after 48 hrs by propidium iodide staining based flow cytometry (reference value: 48 %); type: functional; procedure, shortened: as §3
SiHa [15] = test: Down regulation of CDK4 expression in human SiHa cells at 0.5 to 2 uM after 24 to 48 hrs by Western blot analysis; type: functional, cell-based; procedure, shortened: as §2
SiHa [16] = test: Induction of apoptosis in human SiHa cells assessed as increase in cleaved PARP level after 48 hrs by Western blot analysis; type: functional, cell-based
Procedure, shortened: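 SiHa cells treated with 0, 0.5, 1.0 or 2.0 μM for 48 h and lysed for total protein. Caspase-3, cleaved caspase-3, PARP and cleaved PARP detected by Western blot (30 μg protein, 10% SDS-PAGE, HRP chemiluminescence). Bands quantified by densitometry; at least three experiments.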

[17] = target: T2, Nucleoside diphosphate kinase B (Homo sapiens, UniProt P22392); test: Binding affinity to NM23-H2 in human SiHa cells assessed as disruption of protein interaction with c-myc G-quadruplex DNA by measuring decrease in c-MYC mRNA level after 9 hrs by RT-PCR analysis; type: cell-based
Procedure, shortened: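 SiHa cells treated at 0, 0.5, 1.0, 2.0 μM for 9 h; TRIzol RNA, 1.5 μg reverse-transcribed with oligo(dT); semiquantitative PCR, 30 cycles, 58 °C annealing; bands normalized to β-actin, untreated 100%; three repeats.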

[18] = target: T2, Nucleoside diphosphate kinase B; test: Binding affinity to NM23-H2 in human SiHa cells assessed as decrease in NM23-H2 to c-myc G-quadruplex DNA interaction after 9 hrs by Chromatin immunoprecipitation assay; type: cell-based
Procedure, shortened: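 SiHa cells treated 9 h; chromatin immunoprecipitated overnight at 4 °C with anti-NM23-H2 (3 μg), rabbit IgG control; c-MYC promoter fragment PCR-amplified, gel bands normalized to input, untreated set 100%; three repeats.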

SiHa [19] = test: Induction of apoptosis in human SiHa cells assessed as necrotic cells at 2 uM after 48 hrs by Annexin V-FITC/propidium iodide based flow cytometric analysis (reference value: 0.3%); type: functional
SiHa [20] = test: Cell cycle arrest in human SiHa cells assessed as accumulation at G0/G1 phase at 2 uM after 9 hrs by propidium iodide staining based flow cytometry (reference value: 48 %); type: functional; procedure, shortened: as §3
SiHa [21] = test: Cell cycle arrest in human SiHa cells assessed as accumulation at G2/M phase at 2 uM after 36 hrs by propidium iodide staining based flow cytometry (reference value: 39 %); type: functional; procedure, shortened: as §1
SiHa [22] = test: Cell cycle arrest in human SiHa cells assessed as accumulation at G0/G1 phase at 2 uM after 3 hrs by propidium iodide staining based flow cytometry (reference value: 48%); type: functional; procedure, shortened: as §3
Mus musculus = test: Toxicity in BALB/C nude mouse xenografted with human SiHa cells at 2.5 to 5 mg/kg, ip administered daily after 3 weeks; type: organism-based; settings: in vivo, 504 h
Procedure, shortened: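 SiHa cells implanted in the right armpit of BALB/c nu/nu mice. At approximately 50 mm3, mice randomized (n = 8/group) to vehicle, compound 2.5 or 5.0 mg/kg, or doxorubicin 1.0 mg/kg, given ip daily for 3 weeks. Body weight and signs of pain, distress or discomfort monitored; tumors excised and weighed. Data given as mean ± SEM, t test against vehicle.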

SiHa [23] = test: Cell cycle arrest in human SiHa cells assessed as accumulation at S phase at 2 uM after 9 hrs by propidium iodide staining based flow cytometry (reference value: 13 %); type: functional; procedure, shortened: as §1

T2 sequence (P22392 whole entry): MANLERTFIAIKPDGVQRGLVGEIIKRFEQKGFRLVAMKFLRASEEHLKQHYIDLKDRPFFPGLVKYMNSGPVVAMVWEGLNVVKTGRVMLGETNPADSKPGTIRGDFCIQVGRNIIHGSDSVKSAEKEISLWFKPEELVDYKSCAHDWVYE
T1 sequence (P22392 whole entry G113F): as the sequence (P22392 whole entry) above, with G113F counted along it

Q: Which results are given for `CN(C)CCCNc1cc2nc3n(c(=O)c2cc1F)CC/C3=C\c1ccc(OCc2ccccc2)cc1O`?
A: Activity (SiHa [1]): 265.9 mg; inhibition in vivo at 2.5 mg/kg (SiHa [2]): 48%; Kd [3]: 15.5 µM; Activity [4]: inactive; Activity (SiHa [5]): 21%; Activity (SiHa [6]): Active; Activity (SiHa [7]): Active; Kd [8]: 94.1 µM; Activity (SiHa [9]): 22%; Activity (SiHa [10]): 62%; Kd [11]: 13.5 µM; Activity (SiHa [12]): Dose-dependent effect; Activity (SiHa [13]): 0%; Activity (SiHa [14]): 0%; Activity (SiHa [15]): Active; Activity (SiHa [16]): Dose-dependent effect; Activity [17]: Dose-dependent effect; Activity [18]: Dose-dependent effect; Activity (SiHa [19]): 2.2%; Activity (SiHa [20]): 67%; Activity (SiHa [21]): 0%; Activity (SiHa [22]): 51%; Activity (Mus musculus): Non-Toxic; Activity (SiHa [23]): 12%
